These results are taken from ChEMBL document CHEMBL4138180, “neo-Clerodane Diterpenoids from Salvia polystachya Stimulate the Expression of Extracellular Matrix Components in Human Dermal Fibroblasts” (2017).

Experiment [1] has as its system NHDF. The experiment can be described thus: Upregulation of COL1A1 mRNA expression in HDF at 29.2 uM after 48 hrs by RT-PCR analysis relative to control. The format is functional, Homo sapiens. The method, boiled down:
(§1)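 Normal human dermal fibroblasts from plastic-surgery biopsies, collagenase-disaggregated, grown in L15 Leibovitz with 10% FBS and penicillin/streptomycin at 37 °C. At 70% confluence refed with medium containing 0.26−0.29, 2.56−2.93 or 25.6−29.3 μM compound for 48 h. Total RNA, oligo-dT RT-PCR, 30 cycles, agarose gel band densitometry normalized to GAPDH. Fold versus basal-medium control, mean ± SD, one-way ANOVA.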

The subject of experiment [2] is NHDF. The experiment can be described thus: Upregulation of elastin mRNA expression in HDF at 0.29 to 29.2 uM after 48 hrs by RT-PCR analysis. The format is functional, cell-based. The note with it: Homo sapiens. The procedure, abridged: as §1
Experiment [3] deals with NHDF. The experiment can be described thus: Inhibition of elastin mRNA expression in HDF at 0.29 to 29.2 uM after 48 hrs by RT-PCR analysis. It is filed as functional, cell-based. The following applies: Homo sapiens. The method, boiled down: as §1
In experiment [4] the test system is NHDF. The experiment can be described thus: Upregulation of COL1A1 mRNA expression in HDF at 100 uM after 48 hrs by RT-PCR analysis. The note with it: Homo sapiens. The format is functional, cell-based. The procedure, abridged: (§2)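 Positive control: ascorbic acid at 100 μM in basal medium (L15 Leibovitz, 10% FBS, antibiotics) added to normal human dermal fibroblasts at 70% confluence, 48 h, 37 °C. Total RNA reverse-transcribed with oligo dT, PCR 30 cycles, bands on 1.5% agarose quantified and normalized to GAPDH mRNA. Mean ± SD versus basal-medium control, one-way ANOVA.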

Experiment [5] concerns NHDF. The experiment can be described thus: Upregulation of elastin mRNA expression in HDF at 100 uM after 48 hrs by RT-PCR analysis. It is filed as functional, cell-based. The note with it: Homo sapiens. The method, boiled down:
as §2

Experiment [6] has as its system NHDF. Briefly: Upregulation of COL1A1 mRNA expression in HDF at 0.28 uM after 48 hrs by RT-PCR analysis relative to control. The format is functional, Homo sapiens. The procedure, abridged:
as §1

Experiment [7] relates to NHDF. Briefly: Upregulation of […] mRNA expression in HDF at 0.28 to 27.9 uM after 48 hrs by RT-PCR analysis relative to control. It is filed as functional, Homo sapiens. The method, boiled down: as §1
Experiment [8] concerns NHDF. The experiment can be described thus: Upregulation of COL5A1 mRNA expression in HDF at 0.28 uM after 48 hrs by RT-PCR analysis relative to control. The format is functional, Homo sapiens. The method, boiled down: as §1
Experiment [9] deals with NHDF. The experiment can be described thus: Upregulation of elastin mRNA expression in HDF at 0.28 to 27.9 uM after 48 hrs by RT-PCR analysis relative to control. It is filed as functional, Homo sapiens. The method, boiled down:
as §1

In experiment [10] the test system is NHDF. The experiment can be described thus: Inhibition of elastin mRNA expression in HDF at 0.28 to 27.9 uM after 48 hrs by RT-PCR analysis. It is filed as functional, cell-based. The note with it: Homo sapiens. The procedure, abridged: as §1
Another experiment relates to Escherichia coli. Briefly: Antibacterial activity against Escherichia coli at 0.5 to 8 ug after 18 hrs by agar disc diffusion method. It is filed as functional, organism-based. The procedure, abridged: (§3)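 Bacteria suspended in saline at 10^8 CFU mL−1; 0.1 mL spread on nutrient agar (pH 6.8). Filter-paper disks carrying 8, 4, 2, 1 and 0.5 μg of compound (in DMSO) placed on the plates. Incubated aerobically at 37 °C for 18 h. Inhibition zone measured by caliper. Ampicillin and DMSO disks served as controls.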
(In general: In agar diffusion tests the substance spreads into inoculated agar from a disc or well.)

The next experiment concerns Bacillus sp. Briefly: Antibacterial activity against Bacillus sp. at 0.5 to 8 ug after 18 hrs by agar disc diffusion method. It is filed as functional, organism-based. The method, boiled down:
as §3

Another experiment has as its system Candida albicans. Briefly: Antifungal activity against Candida albicans ATCC 10235 at 0.5 to 8 ug after 24 hrs by agar disc diffusion method. The format is functional, organism-based. The method, boiled down: (§4)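 Qualitative disk diffusion on potato dextrose agar. Fungal inoculum at a final 10^5 CFU mL−1. Disks carried 8, 4, 2, 1 and 0.5 μg of compound in DMSO. Incubated aerobically at 37 °C for 24 h. Growth-inhibition zone measured by caliper. Amphotericin B and DMSO disks served as controls.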

The next experiment has as its system Nakaseomyces glabratus. The experiment can be described thus: Antifungal activity against Candida glabrata CBS 138 at 0.5 to 8 ug after 24 hrs by agar disc diffusion method. The format is functional, organism-based. The method, boiled down: as §4
Experiment [11] relates to NHDF. The experiment can be described thus: Upregulation of COL1A1 mRNA expression in HDF at 0.29 to 29.3 uM after 48 hrs by RT-PCR analysis. The note with it: Homo sapiens. It is filed as functional, cell-based. The method, boiled down: (§5)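 Primary dermal fibroblasts from surgical biopsies, collagenase-dissociated and grown in L15 with 10% FBS at 37 °C. Total RNA (1 μg) was reverse-transcribed with oligo dT. PCR ran 30 cycles and products were run on 1.5% agarose. Bands were quantified and normalized to GAPDH, giving fold over the basal-medium control as mean ± SD, with one-way ANOVA.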

Experiment [12] concerns NHDF. The experiment can be described thus: Upregulation of […] mRNA expression in HDF at 0.29 uM after 48 hrs by RT-PCR analysis relative to control. It is filed as functional, Homo sapiens. The method, boiled down:
as §5

Experiment [13] deals with NHDF. The experiment can be described thus: Upregulation of […] mRNA expression in HDF at 2.93 uM after 48 hrs by RT-PCR analysis relative to control. It is filed as functional, Homo sapiens. The procedure, abridged:
as §5

Experiment [14] concerns NHDF. The experiment can be described thus: Upregulation of COL5A1 mRNA expression in HDF at 2.93 uM after 48 hrs by RT-PCR analysis relative to control. It is filed as functional, Homo sapiens. The method, boiled down:
as §5

Experiment [15] relates to NHDF. Briefly: Upregulation of elastin mRNA expression in HDF at 0.29 to 29.3 uM after 48 hrs by RT-PCR analysis relative to control. The format is functional, Homo sapiens. The method, boiled down:
as §5

The subject of experiment [16] is NHDF. Briefly: Inhibition of elastin mRNA expression in HDF at 0.29 to 29.3 uM after 48 hrs by RT-PCR analysis. It is filed as functional, cell-based. The following applies: Homo sapiens. The procedure, abridged: as §5

The source made the active and inactive calls. No cut-off for these calls is given here.

For `C[C@@H]1[C@H]2C[C@@]34COC(=O)[C@H]3CC=C[C@H]4[C@@]13C[C@H](c1ccoc1)O[C@H]3O2`, in the experiment with NHDF [1], the “fold change (FC)” value is 1.6. The outcome with NHDF [2] was Active. Also, the inhibition result in the experiment with NHDF [3] was “inactive”.
On to `O=C1O[C@H]([C@@H](O)CO)C(O)=C1O`, for which the result in the experiment on NHDF [4] and in the experiment with NHDF [5] was Active.
With `C[C@@H]1[C@H]2C[C@@]34COC(=O)[C@H]3C[C@H]3O[C@H]3[C@H]4[C@@]13C[C@H](c1ccoc1)O[C@H]3O2`, the “fold change (FC)” value in the experiment with NHDF [6] is on record as 1.6; in the experiment with NHDF [7], 2.1 - 2.5; in the experiment with NHDF [8], 2.2; in the experiment with NHDF [9] it was 2.7 - 3.2. Further, in the experiment on NHDF [10], the inhibition result was “inactive”. The outcome in the experiment on Escherichia coli, with Bacillus sp., in the experiment with Candida albicans and with Nakaseomyces glabratus was inactive.
Turning to `C[C@]12C[C@H](c3ccoc3)OC(=O)[C@H]1CC[C@@]13COC(=O)C1=CC=C[C@H]32`, the result in the experiment with NHDF [11], with Escherichia coli, in the experiment on Bacillus sp., in the experiment on Candida albicans and in the experiment on Nakaseomyces glabratus was inactive. In addition, the “fold change (FC)” value in the experiment on NHDF [12] was 2.5; in the experiment with NHDF [13], 3.4; with NHDF [14], 2.5; in the experiment with NHDF [15] it was 2.1 - 3.4. In addition, the inhibition entry with NHDF [16] is “inactive”.
